ChEMBL document CHEMBL2429759, “Anti-tumor activity evaluation of novel chrysin-organogermanium(IV) complex in MCF-7 cells” (Bioorg Med Chem Lett, 2013)

Tests used:
[1] = (§1) Growth inhibition of human MCF10A cells at 30 ug/ml by MTT assay; format: cell-based, MCF-10A; settings: MCF10A cells, read-out: GI
[2] = (§2) Growth inhibition of human MCF10A cells at 20 ug/ml by MTT assay; format: cell-based, MCF-10A; settings: MCF10A cells, read-out: GI
[3] = (§3) Growth inhibition of human MCF10A cells at 5 ug/ml by MTT assay; format: cell-based, MCF-10A; settings: MCF10A cells, read-out: GI
[4] = (§4) Growth inhibition of human MCF10A cells at 10 ug/ml by MTT assay; format: cell-based, MCF-10A; settings: MCF10A cells, read-out: GI
MCF7 [5] = experiment: Growth inhibition of human MCF7 cells at 20 ug/ml by MTT assay; format: functional; settings: read-out: GI
MCF7 [6] = experiment: Growth inhibition of human MCF7 cells at 30 ug/ml by MTT assay; format: functional; settings: read-out: GI
MCF7 [7] = experiment: Growth inhibition of human MCF7 cells at 10 ug/ml by MTT assay; format: functional; settings: read-out: GI
COLO 205 [8] = experiment: Growth inhibition of human COLO205 cells at 30 ug/ml by MTT assay; format: functional; settings: read-out: GI
MCF7 [9] = experiment: Growth inhibition of human MCF7 cells at 5 ug/ml by MTT assay; format: functional; settings: read-out: GI
COLO 205 [10] = experiment: Growth inhibition of human COLO205 cells at 10 ug/ml by MTT assay; format: functional; settings: read-out: GI
COLO 205 [11] = experiment: Growth inhibition of human COLO205 cells at 20 ug/ml by MTT assay; format: functional; settings: read-out: GI
COLO 205 [12] = experiment: Growth inhibition of human COLO205 cells at 5 ug/ml by MTT assay; format: functional; settings: read-out: GI
HepG2 [13] = experiment: Growth inhibition of human HepG2 cells at 20 ug/ml by MTT assay; format: functional; settings: read-out: GI
HepG2 [14] = experiment: Growth inhibition of human HepG2 cells at 30 ug/ml by MTT assay; format: functional; settings: read-out: GI
HepG2 [15] = experiment: Growth inhibition of human HepG2 cells at 5 ug/ml by MTT assay; format: functional; settings: read-out: GI
HepG2 [16] = experiment: Growth inhibition of human HepG2 cells at 10 ug/ml by MTT assay; format: functional; settings: read-out: GI
MCF7 [17] = experiment: Growth inhibition of human MCF7 cells by MTT assay; format: functional, cell-based
COLO 205 [18] = experiment: Growth inhibition of human COLO205 cells by MTT assay; format: functional, cell-based
HepG2 [19] = experiment: Growth inhibition of human HepG2 cells by MTT assay; format: functional, cell-based
MCF-10A [20] = experiment: Disruption of cell integrity in human MCF10A cells at 10 ug/ml by immunofluorescence analysis relative to control; format: ADME, cell-based
MCF-10A [21] = experiment: Disruption of microfilament organization in human MCF10A cells at 10 ug/ml by immunofluorescence analysis relative to control; format: ADME, cell-based
MCF-10A [22] = experiment: Antimigratory activity against human MCF10A cells at 10 ug/ml by wound-healing assay; format: ADME, cell-based
How it was run: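 Scratch wound-healing: monolayers wounded with a p200 pipette tip, kept with or without complex; images taken at 0 and 24 h; reference lines drawn equidistant.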

MCF-10A [23] = experiment: as §1; format: cell-based; settings: mcf-10a
MCF-10A [24] = experiment: as §2; format: cell-based; settings: mcf-10a
MCF-10A [25] = experiment: as §3; format: cell-based; settings: mcf-10a
MCF-10A [26] = experiment: as §4; format: cell-based; settings: mcf-10a

O=c1cc(-c2ccccc2)oc2cc(O)cc(O)c12 [CHRYSIN]
inhibition at 30 ug/ml [1]: 29.6% | inhibition at 20 ug/ml [2]: 21.4% | inhibition at 5 ug/ml [3]: 5.92% | inhibition at 10 ug/ml [4]: 14.5% | inhibition of growth at 20 µg/mL (MCF7 [5]): 86.5% | inhibition of growth at 30 µg/mL (MCF7 [6]): 97% | inhibition of growth at 10 µg/mL (MCF7 [7]): 45.2% | inhibition of growth at 30 µg/mL (COLO 205 [8]): 65.2% | inhibition of growth at 5 µg/mL (MCF7 [9]): 14.6% | inhibition of growth at 10 µg/mL (COLO 205 [10]): 24.9% | inhibition of growth at 20 µg/mL (COLO 205 [11]): 56.5% | inhibition of growth at 5 µg/mL (COLO 205 [12]): 15.2% | inhibition of growth at 20 µg/mL (HepG2 [13]): 55.3% | inhibition of growth at 30 µg/mL (HepG2 [14]): 65.1% | inhibition of growth at 5 µg/mL (HepG2 [15]): 14.8% | inhibition of growth at 10 µg/mL (HepG2 [16]): 29.2% | growth inhibition (GI) (MCF7 [17]): Dose-dependent effect | growth inhibition (GI) (COLO 205 [18]): Dose-dependent effect | growth inhibition (GI) (HepG2 [19]): Dose-dependent effect

5-hydroxy-2-phenyl-7-(triphenylgermyloxy)-4H-chromen-4-one ethanol
Activity (MCF-10A [20]): Non-toxic | Activity (MCF-10A [21]): Non-toxic | Activity (MCF-10A [22]): Toxic | growth inhibition (GI) (MCF-10A [23]): 27.25% | growth inhibition (GI) (MCF-10A [24]): 23.67% | growth inhibition (GI) (MCF-10A [25]): 4.822% | growth inhibition (GI) (MCF-10A [26]): 12.3%
